# From article PMC9476207 (ACS Omega, 2022)
# Legend:
# Experiment in all cases: NCI-60 single-dose antiproliferative screen
# Type in all cases: cell-based
# [1] = test system: CCRF-CEM; conditions: Homo sapiens, 48 h, read-out: growth percent
# Summary of the method: (§1)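 NCI-60 protocol. Lines were grown in RPMI 1640 with 5% FBS and 2 mM L-glutamine, plated and incubated 24 h at 37 °C; time-zero plates were TCA-fixed. The test compound was dissolved in DMSO, diluted in medium with 50 μg/mL gentamicin and given once at a final 10^-5 M (DMSO control) for 48 h. Cells were fixed with cold TCA (1 h, 4 °C) and stained with 0.4% SRB in 1% acetic acid for 10 min. Dye was dissolved in 10 mM Trizma base and read at 515 nm. Growth percent was calculated from time-zero, test and control ODs.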
# [2] = test system: K-562; conditions: Homo sapiens, K562, 48 h, read-out: growth percent
# Summary of the method: as §1
# [3] = test system: RPMI-8226; conditions: Homo sapiens, RPMI-8226, 48 h, read-out: growth percent
# Summary of the method: as §1
# [4] = test system: SR; conditions: Homo sapiens, 48 h, read-out: growth percent
# Summary of the method: (§2)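 Cells grown in RPMI 1640 with 5% FBS and 2 mM L-glutamine, plated and held 24 h at 37 °C; time-zero plates TCA-fixed. DMSO stocks were diluted in gentamicin-containing medium to a final 10^-5 M, with a DMSO-only control. Exposure 48 h, 5% CO2. Adherent cells TCA-fixed 1 h at 4 °C, stained with 0.4% SRB, solubilised in 10 mM Trizma base, read at 515 nm. Growth percent derived from ODtzero, ODtest and ODctrl.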
# [5] = test system: A549/ATCC; conditions: Homo sapiens, A549, 48 h, read-out: growth percent
# Summary of the method: as §1
# [6] = test system: EKVX; conditions: Homo sapiens, 48 h, read-out: growth percent
# Summary of the method: as §1
# [7] = test system: HOP-62; conditions: Homo sapiens, HOP-62, 48 h, read-out: growth percent
# Summary of the method: as §1
# [8] = test system: HOP-92; conditions: Homo sapiens, HOP-92, 48 h, read-out: growth percent
# Summary of the method: as §1
# [9] = test system: NCI-H322M; conditions: Homo sapiens, 48 h, read-out: growth percent
# Summary of the method: as §1
# [10] = test system: NCI-H522; conditions: Homo sapiens, NCI-H522, 48 h, read-out: growth percent
# Summary of the method: as §1
# [11] = test system: HCC-2998; conditions: Homo sapiens, HCC 2998, 48 h, read-out: growth percent
# Summary of the method: as §1
# [12] = test system: KM12; conditions: Homo sapiens, KM12, 48 h, read-out: growth percent
# Summary of the method: as §1
# [13] = test system: SW-620; conditions: Homo sapiens, SW-620, 48 h, read-out: growth percent
# Summary of the method: as §2
# [14] = test system: SF-268; conditions: Homo sapiens, SF-268, 48 h, read-out: growth percent
# Summary of the method: as §1
# [15] = test system: SF-295; conditions: Homo sapiens, SF-295, 48 h, read-out: growth percent
# Summary of the method: as §1
# [16] = test system: LOX IMVI; conditions: Homo sapiens, 48 h, read-out: growth percent
# Summary of the method: as §1
# [17] = test system: MALME-3M; conditions: Homo sapiens, 48 h, read-out: growth percent
# Summary of the method: as §1
# [18] = test system: M14; conditions: Homo sapiens, M14, 48 h, read-out: growth percent
# Summary of the method: as §1
# [19] = test system: SK-MEL-2; conditions: Homo sapiens, SK-MEL-2, 48 h, read-out: growth percent
# Summary of the method: as §2
# [20] = test system: SK-MEL-28; conditions: Homo sapiens, SK-MEL-28, 48 h, read-out: growth percent
# Summary of the method: as §2
# [21] = test system: SK-MEL-5; conditions: Homo sapiens, SK-MEL-5, 48 h, read-out: growth percent
# Summary of the method: as §2
# [22] = test system: IGROV1; conditions: Homo sapiens, IGROV-1, 48 h, read-out: growth percent
# Summary of the method: as §1
# [23] = test system: OVCAR-4; conditions: Homo sapiens, OVCAR-4, 48 h, read-out: growth percent
# Summary of the method: as §1
# [24] = test system: OVCAR-5; conditions: Homo sapiens, OVCAR-5, 48 h, read-out: growth percent
# Summary of the method: as §1
# [25] = test system: NCI/ADR-RES; conditions: Homo sapiens, 48 h, read-out: growth percent
# Summary of the method: as §1
# [26] = test system: SK-OV-3; conditions: Homo sapiens, SK-OV-3, 48 h, read-out: growth percent
# Summary of the method: as §2
# [27] = test system: 786-0; conditions: Homo sapiens, 786-0, 48 h, read-out: growth percent
# Summary of the method: as §1
# [28] = test system: CAKI-1; conditions: Homo sapiens, CAKI-1, 48 h, read-out: growth percent
# Summary of the method: as §1
# [29] = test system: RXF 393; conditions: Homo sapiens, RXF 393, 48 h, read-out: growth percent
# Summary of the method: as §1
# [30] = test system: SN12C; conditions: Homo sapiens, 48 h, read-out: growth percent
# Summary of the method: as §2
# [31] = test system: TK-10; conditions: Homo sapiens, TK-10, 48 h, read-out: growth percent
# Summary of the method: as §2
# [32] = test system: DU-145; conditions: Homo sapiens, DU-145, 48 h, read-out: growth percent
# Summary of the method: as §1
# [33] = test system: MCF-7; conditions: Homo sapiens, MCF7, 48 h, read-out: growth percent
# Summary of the method: as §1
# [34] = test system: MDA-MB-231 ATCC; conditions: Homo sapiens, MDA-MB-231, 48 h, read-out: growth percent
# Summary of the method: as §1
# [35] = test system: BT-549; conditions: Homo sapiens, BT-549, 48 h, read-out: growth percent
# Summary of the method: as §1
# [36] = test system: MDA-MB-468; conditions: Homo sapiens, MDA-MB-468, 48 h, read-out: growth percent
# Summary of the method: as §1
Compound,activity at 10 µM [1] [%],activity at 10 µM [2] [%],activity at 10 µM [3] [%],activity at 10 µM [4] [%],activity at 10 µM [5] [%],activity at 10 µM [6] [%],activity at 10 µM [7] [%],activity at 10 µM [8] [%],activity at 10 µM [9] [%],activity at 10 µM [10] [%],activity at 10 µM [11] [%],activity at 10 µM [12] [%],activity at 10 µM [13] [%],activity at 10 µM [14] [%],activity at 10 µM [15] [%],activity at 10 µM [16] [%],activity at 10 µM [17] [%],activity at 10 µM [18] [%],activity at 10 µM [19] [%],activity at 10 µM [20] [%],also measured
"COc1cc(CNC(=O)CCCC/C=C/C(C)C)ccc1OCc1cn(-c2ccccc2F)nn1 [14i, (E)-N-(4-((1-(2-Fluorophenyl)-1H-1,2,3-triazol-4-yl)methoxy)-3-methoxybenzyl)-8-methylnon-6-enamide]",88.6,82.3,81.3,81.5,91.3,79.1,85,78.7,90.2,77.5,97.2,98.9,98.1,95,99,87.1,108,96.8,106,107,activity at 10 µM [21]: 91.5%; activity at 10 µM [22]: 101%; activity at 10 µM [23]: 84.2%; activity at 10 µM [24]: 103%; activity at 10 µM [25]: 89.8%; activity at 10 µM [26]: 97.8%; activity at 10 µM [27]: 97.2%; activity at 10 µM [28]: 90.6%; activity at 10 µM [29]: 103%; activity at 10 µM [30]: 92.7%; activity at 10 µM [31]: 111%; activity at 10 µM [32]: 106%; activity at 10 µM [33]: 97.1%; activity at 10 µM [34]: 78.7%; activity at 10 µM [35]: 89.2%; activity at 10 µM [36]: 92.8%
"COc1cc(CNC(=O)CCCC/C=C/C(C)C)ccc1OCc1cn(-c2ccc(C#N)cc2)nn1 [14j, (E)-N-(4-((1-(4-Cyanophenyl)-1H-1,2,3-triazol-4-yl)methoxy)-3-methoxybenzyl)-8-methylnon-6-enamide]",86.2,75.4,65.4,76.3,84.8,90.8,103,80.5,95.3,88.2,94.5,91.5,98,90.9,102,78.2,102,95.3,98.4,105,activity at 10 µM [21]: 87%; activity at 10 µM [22]: 100%; activity at 10 µM [23]: 94.9%; activity at 10 µM [24]: 95.3%; activity at 10 µM [25]: 79.7%; activity at 10 µM [26]: 88.2%; activity at 10 µM [27]: 91.7%; activity at 10 µM [28]: 74.6%; activity at 10 µM [29]: 90.8%; activity at 10 µM [30]: 98.3%; activity at 10 µM [31]: 91.8%; activity at 10 µM [32]: 44.4%; activity at 10 µM [33]: 103%; activity at 10 µM [34]: 90.8%; activity at 10 µM [35]: 91.2%; activity at 10 µM [36]: 74.9%
"COc1cc(CNC(=O)CCCC/C=C/C(C)C)ccc1OCc1cn(-c2ccc(Br)cc2)nn1 [14k, (E)-N-(4-((1-(4-Bromophenyl)-1H-1,2,3-triazol-4-yl)methoxy)-3-methoxybenzyl)-8-methylnon-6-enamide]",94.2,59.2,57.4,67.2,88.5,72.7,88.2,68.8,90.6,82.5,88.8,94.3,94.7,78.9,85.4,83.7,103,90.2,95.2,100,activity at 10 µM [21]: 72%; activity at 10 µM [22]: 72.7%; activity at 10 µM [23]: 89.2%; activity at 10 µM [24]: 116%; activity at 10 µM [25]: 72%; activity at 10 µM [26]: 74.8%; activity at 10 µM [27]: 92%; activity at 10 µM [28]: 74.3%; activity at 10 µM [29]: 105%; activity at 10 µM [30]: 83%; activity at 10 µM [31]: 118%; activity at 10 µM [32]: 98.8%; activity at 10 µM [33]: 76.2%; activity at 10 µM [34]: 71.3%; activity at 10 µM [35]: 88.1%; activity at 10 µM [36]: 68.2%
"COc1cc(CNC(=O)CCCC/C=C/C(C)C)ccc1OCc1cn(-c2ccccc2OC)nn1 [14l, (E)-N-(3-Methoxy-4-((1-(2-methoxyphenyl)-1H-1,2,3-triazol-4-yl)methoxy)benzyl)-8-methylnon-6-enamide]",83.7,76.1,71.2,77.4,86,89.4,88.7,72.1,92.2,63.9,117,98.2,97,92.6,108,86.1,106,96.7,89.8,116,activity at 10 µM [21]: 83.9%; activity at 10 µM [22]: 104%; activity at 10 µM [23]: 100%; activity at 10 µM [24]: 113%; activity at 10 µM [25]: 94.6%; activity at 10 µM [26]: 99.8%; activity at 10 µM [27]: 102%; activity at 10 µM [28]: 79.9%; activity at 10 µM [29]: 101%; activity at 10 µM [30]: 98%; activity at 10 µM [31]: 90.2%; activity at 10 µM [32]: 83.1%; activity at 10 µM [33]: 98.2%; activity at 10 µM [34]: 95.8%; activity at 10 µM [35]: 93.1%; activity at 10 µM [36]: 75.5%
